Data taken from ChEMBL document CHEMBL1821654, “Synthesis and biological evaluation of analogues of M6G” (2011).
Calls of active or inactive are those of the source.

Experiments:
Mus musculus [1] = assay: Analgesic activity in Swiss mouse assessed as maximum possible tail flick latency at 1.25 mg/kg, sc; format: functional; conditions: route subcutaneous
In short: (§1)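 Male Swiss mice, 12 per group, were given compound subcutaneously at doses between 1.25 and 30 mg/kg. Analgesia was measured by tail-flick with an 8 s cut-off to avoid tissue damage. Readings were taken several times from 20 to 120 min after dosing. Inhibition was expressed as percent maximum possible effect (%MPE) by the D'Amour–Smith method.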

Mus musculus [2] = assay: Analgesic activity in Swiss mouse assessed as maximum possible tail flick latency at 1.25 mg/kg, sc upto 120 mins; format: functional, organism-based; parameters: dose 1.25 mg/kg; in short: as §1
Mus musculus [3] = assay: Analgesic activity in sc dosed Swiss mouse assessed as assessed as thermal-stimulus induced tail flick latency after 30 mins; conditions: 0.5 h
Mus musculus [4] = assay: Analgesic activity in Swiss mouse assessed as maximum possible tail flick latency at 10 mg/kg, po; format: functional
In short: (§2)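 Compound was given […] to male Swiss mice, 12 per group. Analgesia was measured by tail-flick with an 8 s cut-off. Responsiveness was read several times from 20 to 120 min after dosing. Tail-flick inhibition was expressed as percent maximum possible effect (%MPE) by the D'Amour–Smith method.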

Mus musculus [5] = assay: Analgesic activity in po dosed Swiss mouse assessed as thermal-stimulus induced tail flick latency; format: functional; in short: as §2
Mus musculus [6] = assay: Analgesic activity in sc dosed Swiss mouse assessed as assessed as thermal-stimulus induced tail flick latency after 60 mins; format: functional; conditions: 1 h

SMILES	MPE (Mus musculus [1]) [%]	Activity (Mus musculus [2])	also measured
CN1CC[C@]23c4c5ccc(O)c4O[C@H]2[C@@H](O[C@@H]2O[C@H](c4nc6n(n4)CCC(O)N6)[C@@H](O)[C@H](O)[C@H]2O)C=C[C@H]3[C@H]1C5.O=C(O)C(F)(F)F (stereo not given in full)	80	Active	–
CN1CC[C@]23c4c5ccc(O)c4O[C@H]2[C@@H](O)C=C[C@H]3[C@H]1C5 [MORPHINE]	–	–	ED50 (Mus musculus [3]): 4.4 mg/kg
CN1CC[C@]23c4c5ccc(O)c4O[C@H]2[C@@H](O[C@@H]2O[C@H](c4nnn[nH]4)[C@@H](O)[C@H](O)[C@H]2O)C=C[C@H]3[C@H]1C5.O=C(O)C(F)(F)F	80	Active	MPE (Mus musculus [4]): 78%; ED50 (Mus musculus [5]): 2.5 mg/kg
CN1CC[C@]23c4c5ccc(O)c4O[C@H]2[C@@H](O[C@@H]2O[C@H](C(=O)O)[C@@H](O)[C@H](O)[C@H]2O)C=C[C@H]3[C@H]1C5 [MORPHINE GLUCURONIDE]	–	–	ED50 (Mus musculus [6]): 2.7 mg/kg
Cc1nnc([C@H]2O[C@@H](O[C@H]3C=C[C@H]4[C@H]5Cc6ccc(O)c7c6[C@@]4(CCN5C)[C@H]3O7)[C@H](O)[C@@H](O)[C@@H]2O)o1.O=C(O)C(F)(F)F	80	Active	–
